In paper PMC9116722 (Cancer chemotherapy and pharmacology, 2022):

Assay: Adverse events
Format: in vivo, human
Details: BRCAmut
Outline: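 Patients with germline BRCA-mutated cancers, or BRCA-wildtype TNBC or platinum-refractory ovarian cancer, took oral drug continuously twice daily in 28-day cycles. There were nine dose levels from 50 to 500 mg BID under 3+3 escalation, run separately per cohort after the first DLT. Toxicities were graded by CTCAE v4.0, with DLTs assessed during cycle 1.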

## C[C@]1(c2nc3c(C(N)=O)cccc3[nH]2)CCCN1 [veliparib]
DL3 100/100 mg AM/PM
  Anemia, Grade 3: 0 number of patients (%)
  Anemia, Grade 4: 0 number of patients (%)
  Any Grade 3/4 toxicity: 0 number of patients (%)
  Any Grade 3 toxicity: 0 number of patients (%)
  Any Grade 4 toxicity: 0 number of patients (%)
  Appendicitis, Grade 3: 0 number of patients (%)
  Aspartate aminotransferase increased, Grade 3: 0 number of patients (%)
  Dehydration, Grade 3: 0 number of patients (%)
  Dyspnea, Grade 4: 0 number of patients (%)
  Fatigue, Grade 3: 0 number of patients (%)
  Headache, Grade 3: 0 number of patients (%)
  Hypophosphatemia, Grade 3: 0 number of patients (%)
  Lymphocyte count decreased, Grade 3: 0 number of patients (%)
  Lymphocyte count decreased, Grade 4: 0 number of patients (%)
  Nausea, Grade 3: 0 number of patients (%)
  Platelet count decreased, Grade 4: 0 number of patients (%)
  Thromboembolic event, Grade 3: 0 number of patients (%)
  Thromboembolic event, Grade 4: 0 number of patients (%)
  Urinary tract infection, Grade 3: 0 number of patients (%)
DL6 200/200 mg AM/PM
  Abdominal pain, Grade 3: 0 number of patients (%)
  Alkaline phosphatase increased, Grade 3: 0 number of patients (%)
  Anemia, Grade 3: 0 number of patients (%)
  Anemia, Grade 4: 0 number of patients (%)
  Any Grade 3/4 toxicity: 0 number of patients (%)
  Any Grade 3 toxicity: 0 number of patients (%)
  Any Grade 4 toxicity: 0 number of patients (%)
  Appendicitis, Grade 3: 0 number of patients (%)
  Aspartate aminotransferase increased, Grade 3: 0 number of patients (%)
  Dehydration, Grade 3: 0 number of patients (%)
  Dyspnea, Grade 4: 0 number of patients (%)
  Fatigue, Grade 3: 0 number of patients (%)
  Headache, Grade 3: 0 number of patients (%)
  Hypophosphatemia, Grade 3: 0 number of patients (%)
  Lymphocyte count decreased, Grade 3: 0 number of patients (%)
  Lymphocyte count decreased, Grade 4: 0 number of patients (%)
  Nausea, Grade 3: 0 number of patients (%)
  Platelet count decreased, Grade 4: 0 number of patients (%)
  Thromboembolic event, Grade 3: 0 number of patients (%)
  Thromboembolic event, Grade 4: 0 number of patients (%)
  Urinary tract infection, Grade 3: 0 number of patients (%)
DL7 300/300 mg AM/PM
  Abdominal pain, Grade 3: 0 number of patients (%)
  Alkaline phosphatase increased, Grade 3: 0 number of patients (%)
  Anemia, Grade 3: 0 number of patients (%)
  Anemia, Grade 4: 0 number of patients (%)
  Any Grade 3/4 toxicity: 2 (33) number of patients (%)
  Any Grade 3 toxicity: 2 (33) number of patients (%)
  Any Grade 4 toxicity: 0 number of patients (%)
  Appendicitis, Grade 3: 1 (17) number of patients (%)
  Aspartate aminotransferase increased, Grade 3: 0 number of patients (%)
  Dehydration, Grade 3: 0 number of patients (%)
  Dyspnea, Grade 4: 0 number of patients (%)
  Fatigue, Grade 3: 0 number of patients (%)
  Headache, Grade 3: 1 (17) number of patients (%)
  Hypophosphatemia, Grade 3: 0 number of patients (%)
  Lymphocyte count decreased, Grade 3: 1 (17) number of patients (%)
  Lymphocyte count decreased, Grade 4: 0 number of patients (%)
  Nausea, Grade 3: 0 number of patients (%)
  Platelet count decreased, Grade 4: 0 number of patients (%)
  Thromboembolic event, Grade 3: 0 number of patients (%)
  Thromboembolic event, Grade 4: 0 number of patients (%)
  Urinary tract infection, Grade 3: 0 number of patients (%)
DL8 400/400 mg AM/PM
  Abdominal pain, Grade 3: 2 (6) number of patients (%)
  Alkaline phosphatase increased, Grade 3: 0 number of patients (%)
  Anemia, Grade 3: 1 (3) number of patients (%)
  Anemia, Grade 4: 0 number of patients (%)
  Any Grade 3/4 toxicity: 11 (32) number of patients (%)
  Any Grade 3 toxicity: 11 (32) number of patients (%)
  Any Grade 4 toxicity: 1 (3) number of patients (%)
  Appendicitis, Grade 3: 0 number of patients (%)
  Aspartate aminotransferase increased, Grade 3: 0 number of patients (%)
  Dehydration, Grade 3: 1 (3) number of patients (%)
  Dyspnea, Grade 4: 0 number of patients (%)
  Fatigue, Grade 3: 1 (3) number of patients (%)
  Headache, Grade 3: 0 number of patients (%)
  Hypophosphatemia, Grade 3: 1 (3) number of patients (%)
  Lymphocyte count decreased, Grade 3: 7 (21) number of patients (%)
  Lymphocyte count decreased, Grade 4: 1 (3) number of patients (%)
  Nausea, Grade 3: 2 (6) number of patients (%)
  Platelet count decreased, Grade 4: 0 number of patients (%)
  Thromboembolic event, Grade 3: 2 (6) number of patients (%)
  Thromboembolic event, Grade 4: 0 number of patients (%)
  Urinary tract infection, Grade 3: 1 (3) number of patients (%)
DL9 500/500 mg AM/PM
  Abdominal pain, Grade 3: 0 number of patients (%)
  Alkaline phosphatase increased, Grade 3: 0 number of patients (%)
  Anemia, Grade 3: 0 number of patients (%)
  Anemia, Grade 4: 1 (14) number of patients (%)
  Any Grade 3/4 toxicity: 2 (29) number of patients (%)
